This is a sample that favours compounds with a hit; in the whole collection about 1.8% have one here.
Cneo AK release: causes C. neoformans cell lysis. adenylate kinase release luminescence, 4 h; normalised: neutral wells 0, clomiphene wells 100. lysis activity, % at 15 µM. 360,000 compounds, 0.2% hits. AID 651654;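 active means mean lysis activity across replicates of at least 80%, whatever share of replicates individually reach that level; inactive means mean lysis activity below 80%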
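Material: C. neoformans cells | Amount: Yeast cell density of 5 × 10^6 cells/mL | Medium: Fresh YPD growth medium | Dosing: Single dose | Times: Static 4 h at 37 °C with compound, 1 h detection | Detection: AK luminescence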
Efflux pump inh: inhibitors of Candida antifungal efflux pumps expressed in yeast; S. cerevisiae Candida pump triplex, Nile Red efflux; inhibition, % at 10 µM; 330,000 compounds, 0.44% hits; AID 485275;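 active means plate passing quality check with inhibition over a set limit, or well fluorescence over plate mean plus 4 SD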;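 further: Nile Red retained in pooled yeast measured as flow cytometry median fluorescence; 0% = buffer negative control and 100% = Enniatin B positive control; higher means more Nile Red kept so more efflux inhibition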
Statin myotox sup: suppression of simvastatin myotoxicity | 330,000 compounds, 0.78% hits | AID 602340 | C2C12 myotubes + simvastatin, ATP luminescence, 48 h; scaled: DMSO 0, geranylgeraniol control 100 | rescue of ATP level, % at 7.49 µM;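 active means mean ATP rescue above about 67%, or every replicate alone reaching that limit, limit read from the data, passing the limit was not always enough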;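 further: myotubes were challenged with 10 µM simvastatin during compound exposure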
Mot1-301 SUMO: inhibitors of SUMOylation pathway: yeast Mot1-301 growth rescue; S. cerevisiae Mot1-301 growth rescue, ATP luminescence, 38.5C; percent above DMSO median, 100 means doubled; growth rescue, % at 18.8 µM; 320,000 compounds, 1% hits; AID 2716;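 active means every valid replicate shows activation above 250% relative to neutral control wells; inactive means the rest, any valid replicate at or below 250%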;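 further: OY570 slx delta 5 strain wells were the positive control but not used for scaling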
Mot1 SUMO dose: SUMO pathway inhibitors in yeast Mot1-301 growth; 2,300 tested, under 10 active; shares compounds with Mot1-301 SUMO; AID 493004; S. cerevisiae Mot1-301 galactose growth, ATP luminescence, 24 h; -100 = growth of slx-deleted rescue strain; growth activity, percent, % at 42 µM;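 active means Signal drops as the depositor expects, and the fitted half-maximal dose is no more than ten times the top valid tested dose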;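 further: more negative values mean stronger growth rescue toward the control strain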
* hit, by the source's call; · = no result shown; + = active, no number; ! = a repeat was not active; [ ] = another dose, or the depositor's remark.

SMILES	Cneo AK release	Efflux pump inh	Statin myotox sup	Mot1-301 SUMO	Mot1 SUMO dose
COc1ccc(CP(=O)(c2ccccc2)c2ccccc2)cc1	0	0	19	5	·
COCCNCc1ccccc1	-3	0	-18	647*	0
Cc1cc(NC(=O)/C=C/c2ccco2)ccc1NC(=O)c1ccccc1	-2	0	4	432*	0
Cc1ccc(S(=O)(=O)N2[C@@H](c3ccccc3F)C(C(=O)O)=CC[C@H]2c2ccc3c(c2)OCO3)cc1	2	0	5	497*	0
O=c1cnc2ccccc2n1Cc1ccccc1C(F)(F)F	1	0	2	515*	0
CN(C(=O)n1cnc2ccccc21)c1ccccc1	·	0	·	-2	·
O=c1cnc2cc([N+](=O)[O-])ccc2[nH]1	·	0	·	848*	0
CC1CCN(S(=O)(=O)c2ccc(NC(=O)c3cccs3)cc2)CC1	1	0	·	415*	1
Cc1cc(C)cc(NC(=O)CS(=O)(=O)c2ccccc2)c1	9	0	6	368*	0
CCOC(=O)C1=C(C)NC(=S)N(C=O)C1c1ccccc1 (centres undefined)	·	0	·	-14	·
COc1ccccc1CNc1nc(SC)ncc1CO	4	0	·	474*	0
CC1(C)NC(=O)N(CC(=O)O)C1=O	14	0	-3	574*	0
COCCn1c(SCC(=O)N2CCCC2)nnc1-c1ccoc1C	-1	0	2	+	0
CCOC(=O)c1ccc(NC(=O)c2c(NC(=O)CCC(=O)O)sc3c2CCCCC3)cc1	·	0	·	631*	0
CN1CCN(C(=O)CCN2C(=O)/C(=C/c3ccccc3Cl)SC2=S)CC1	0	0	2	378*	-1
COC(=O)CN(C(=S)Nc1ccc(F)cc1)C1CC(=O)N(c2ccccc2)C1=O (centres undefined)	-3	0	·	653*	0
COc1ccc(N2CCN(C(=O)CN3C(=O)NC(c4ccc(OC)cc4)(c4ccc(OC)cc4)C3=O)CC2)cc1	-1	0	7	-13	·
COC(=O)c1cn(C(=O)c2cc(OC)c(OC)c(OC)c2)c2ccccc12	-1	0	-5	496	·
CC(NC(=O)C12CC3CC(CC(O)(C3)C1)C2)c1ccccc1 (centres undefined)	-2	0	-9	409*	-1
COCC(=O)N1C[C@H](C)[C@H](OC)CN(C)C(=O)c2ccc(NC(=O)NC(C)C)cc2OC[C@H]1C	-1	·	-1	·	·
COc1cc(COc2ccc3c(C)c(CC(=O)O)c(=O)oc3c2C)cc(OC)c1OC	1	0	2	628*	-1
COc1ccc2[nH]cc(CCNS(=O)(=O)c3ccc(C)cc3)c2c1	·	0	·	484*	0
Cc1ccc(-c2nc(-c3ccncc3)no2)cc1C	-1	0	3	31	·
S=c1[nH]ccn1-c1cccc(Cl)c1	-4	0	·	479*	-1
O=C(NC1CCSc2ccccc21)c1cccc(Br)c1 (centres undefined)	-1	0	8	28	·
SMILES	Cneo AK release	Efflux pump inh	Statin myotox sup	Mot1-301 SUMO	Mot1 SUMO dose
CCCCn1nnnc1SCC(=O)Nc1cccc(C)n1	0	0	·	-12	·
Cc1ccc(NC(=O)Cn2nnc(C(=O)NCc3ccc4c(c3)OCO4)c2N)cc1	-1	0	-28	550*	0
CCn1cc(/C=C(\NC(=O)c2ccccc2F)C(=O)N2CCCC2)c2ccccc21	1	0	12	-7	·
COc1ccc(C2C3=C(CC(C)(C)CC3=O)Nc3n[nH]c(C)c32)cc1 (centres undefined)	-1	0	3	365*	0
CCCNc1c(F)c(F)c2c(C)c3ccccc3nc2c1F	-4	0	9	8	·
COc1ccccc1NC(=O)CSc1nc(O)c(Cc2ccccc2)c(=O)[nH]1	-4	0	-9	+	1
COC(=O)/C(C#N)=C/c1c(Oc2cccc(C)c2)nc2ccccn2c1=O	·	0	-8	8	·
Cc1cccc(NC(=O)Nc2ccc3c(c2)C(=O)N(C)[C@@H]2CC[C@@H](CC(=O)NCc4ccccc4Cl)O[C@H]2CO3)c1	0	·	-174	·	·
C[C@H]1CN([C@@H](C)CO)C(=O)CCCn2nncc2CO[C@@H]1CN(C)Cc1cccc(C(F)(F)F)c1	0	·	-2	·	·
COc1cc(NC(=S)N2CCN(C(=O)C3CCCO3)CC2)c(OC)cc1Cl (centres undefined)	·	0	·	370*	1
CC(=O)c1ccc(N2CCCCC2)c(F)c1	·	0	·	9	·
Cc1cc(=O)c(C(=O)O)cn1Nc1ccc(Cl)cc1	-1	0	·	+	0
Cc1ccccc1NC(=O)COC(=O)C1C2CC3OC(=O)C1C3C2 (centres undefined)	2	0	29	474*	1
Cc1ccccc1Cn1cc(NC(=O)c2cc3nc(-c4ccco4)cc(C(F)(F)F)n3n2)cn1	1	0	-12	360*	0
C[C@H](O)C#Cc1cnc2c(c1)C(=O)N([C@@H](C)CO)C[C@@H](C)[C@H](CN(C)Cc1ccc(-c3ccccc3)cc1)O2	58	·	22	·	·
CC(C)(C)C(=O)/C(=C/c1ccc(Cl)cc1)n1cncn1	-1	0	5	431	·
CCCCN(C/C=C/c1ccccc1OC)Cc1ccccc1	0	0	-2	529*	0
CS(=O)(=O)N(CCc1ccccc1)CC(=O)NCc1cccnc1	-1	0	·	854*	0
CCNC(=O)COc1ccc(S(=O)(=O)Nc2ccccc2)cc1	·	0	·	798*	0[21 µM]
CC(C)(C)c1ccc(C(=O)NCCC(=O)N2CCC3(CC2)NCCc2[nH]cnc23)cc1	0	0	-3	-13	·
Cc1nc2sc(C(c3ccccc3)N3CCC(O)CC3)c(O)n2n1 (centres undefined)	-2	0	·	+	1
Cc1ccc(S(=O)(=O)NCC(=O)N(CC2CCCO2)C(C(=O)NC2CCCCC2)C(C)C)cc1 (centres undefined)	1	0	-2	-7	·
COc1ccc(C)cc1NC(=S)N1CCN(c2ccccn2)CC1	1	0	-12	513*	1
Cc1cc(Cl)c2oc(C(=O)NC3CCC(O)CC3)c(C)c2c1 (centres undefined)	-1	0	-17	+	0
Cc1ccc(S(=O)(=O)N2c3ccc(S(N)(=O)=O)cc3CC2C)cc1 (centres undefined)	-1	0	-1	+	1
C[C@@]12C(=O)Nc3ccc(F)cc3C(=O)N1[C@H]1c3ccccc3OC[C@@H]1[C@@H]2c1ccccc1	1	0	-9	+	0
CC(=O)N[C@@H](Cc1c[nH]c2ccccc12)C(=O)NC1CC1	0	0	7	88	·
O=C(CN1C(=O)CCSc2ccccc21)Nc1ccc2c(c1)OCCO2	-5	0	26	170	·
Cc1noc(C)c1NC(=O)N(C)C[C@H]1OCCCC[C@H](C)Oc2ccc(NC(=O)C3CCCCC3)cc2C(=O)N([C@@H](C)CO)C[C@H]1C	0	·	·	·	·
